{
  "source": "ChEMBL document CHEMBL4382192",
  "about": "“Discovery of a potent dual ALK and EGFR T790M inhibitor” (Eur J Med Chem, 2017)",
  "key": {"[1]": {"test": "Cmax in mouse at 2 mg/kg, iv", "assay_type": "ADME, organism-based", "design": "dose 2 mg/kg, route intravenous", "settings": "in vivo"}, "[2]": {"test": "Drug uptake in mouse plasma at 10 mg/kg, po after 2 hrs", "assay_type": "ADME, organism-based"}, "[3]": {"target": "Activin receptor type-2A (Homo sapiens) (UniProt P27037)", "sequence (P27037 whole entry, the tested form may be a part)": "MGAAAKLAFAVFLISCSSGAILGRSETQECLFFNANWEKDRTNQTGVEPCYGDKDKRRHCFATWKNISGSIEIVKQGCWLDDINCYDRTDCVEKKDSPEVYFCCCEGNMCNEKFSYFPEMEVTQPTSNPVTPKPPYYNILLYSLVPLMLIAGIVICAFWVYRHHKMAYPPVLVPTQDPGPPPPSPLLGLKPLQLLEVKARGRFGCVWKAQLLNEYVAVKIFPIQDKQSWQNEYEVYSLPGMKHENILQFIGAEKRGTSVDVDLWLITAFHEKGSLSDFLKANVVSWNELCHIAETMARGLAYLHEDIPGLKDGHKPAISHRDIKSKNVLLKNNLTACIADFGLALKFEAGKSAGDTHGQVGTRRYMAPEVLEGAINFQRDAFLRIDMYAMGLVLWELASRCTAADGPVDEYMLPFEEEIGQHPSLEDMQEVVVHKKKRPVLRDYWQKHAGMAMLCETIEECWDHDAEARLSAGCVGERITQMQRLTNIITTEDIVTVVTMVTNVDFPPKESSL", "test": "Binding affinity to wild-type human ACVR2A (V171 to T499 residues) expressed in bacterial expression system assessed as residual binding level at 1 uM by Kinomescan method relative to control"}, "[4]": {"system": "ALK tyrosine kinase receptor (Homo sapiens), Q9UM73 [L1196M]", "test": "Binding affinity to wild-type human partial length ALK L1196M mutant (I1088 to E1409 residues) expressed in mammalian expression system assessed as residual binding level at 1 uM by Kinomescan method relative to control"}, "[5]": {"target": "Casein kinase I isoform gamma-1 (Homo sapiens) (UniProt Q9HCP0)", "test": "Binding affinity to wild-type human partial length CSNK1G1 (T15 to S353 residues) expressed in bacterial expression system assessed as residual binding level at 1 uM by Kinomescan method relative to control"}, "[6]": {"target": "Death-associated protein kinase 3 (Homo sapiens) (UniProt O43293)", "test": "Binding affinity to wild-type human partial length DAPK3 (M1 to A277 residues) expressed in bacterial expression system assessed as residual binding level at 1 uM by Kinomescan method relative to control"}, "[7]": {"target": "Ephrin type-A receptor 6 (Homo sapiens) (UniProt Q9UF33)", "test": "Binding affinity to wild-type human partial length EPHA6 (Y700 to E1046 residues) expressed in bacterial expression system assessed as residual binding level at 1 uM by Kinomescan method relative to control"}, "[8]": {"target": "Ephrin type-A receptor 7 (Homo sapiens) (UniProt Q15375)", "test": "Binding affinity to wild-type human partial length EPHA7 (Y608 to S912 residues) expressed in bacterial expression system assessed as residual binding level at 1 uM by Kinomescan method relative to control"}, "[9]": {"target": "Ephrin type-B receptor 3 (Homo sapiens) (UniProt P54753)", "test": "Binding affinity to wild-type human partial length EPHB3 (Q599 to T928 residues) expressed in bacterial expression system assessed as residual binding level at 1 uM by Kinomescan method relative to control"}, "[10]": {"target": "Fibroblast growth factor receptor 1 (Homo sapiens) (UniProt P11362)", "test": "Binding affinity to wild-type human partial length FGFR1 (P357 to V669 residues) expressed in bacterial expression system assessed as residual binding level at 1 uM by Kinomescan method relative to control"}, "[11]": {"target": "G protein-coupled receptor kinase 3 (Homo sapiens) (UniProt P35626)", "test": "Binding affinity to wild-type human full length GRK3 (M1 to L688 residues) expressed in mammalian expression system assessed as residual binding level at 1 uM by Kinomescan method relative to control", "procedure,_shortened": "(§1)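 Single-point kinome-wide KINOMEscan binding panel, test compound at 1 μM, run by the provider's standard protocol.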"}, "[12]": {"target": "Rhodopsin kinase GRK7 (Homo sapiens) (UniProt Q8WTQ7)", "sequence (Q8WTQ7 whole entry, the tested form may be a part)": "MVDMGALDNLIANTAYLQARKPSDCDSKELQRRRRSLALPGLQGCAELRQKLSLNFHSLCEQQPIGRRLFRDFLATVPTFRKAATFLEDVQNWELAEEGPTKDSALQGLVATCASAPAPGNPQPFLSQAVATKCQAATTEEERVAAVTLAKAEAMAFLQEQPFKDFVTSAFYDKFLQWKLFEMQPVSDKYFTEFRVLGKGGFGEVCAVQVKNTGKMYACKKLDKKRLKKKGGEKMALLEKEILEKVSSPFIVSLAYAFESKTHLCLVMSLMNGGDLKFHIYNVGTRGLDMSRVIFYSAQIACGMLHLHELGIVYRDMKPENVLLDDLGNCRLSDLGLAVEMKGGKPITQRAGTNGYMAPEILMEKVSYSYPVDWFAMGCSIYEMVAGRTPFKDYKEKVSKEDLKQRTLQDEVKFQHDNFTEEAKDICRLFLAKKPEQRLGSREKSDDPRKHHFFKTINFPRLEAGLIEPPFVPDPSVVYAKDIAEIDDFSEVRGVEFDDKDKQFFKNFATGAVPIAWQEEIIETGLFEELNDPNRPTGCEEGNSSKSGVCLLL", "test": "Binding affinity to wild-type human full length GRK7 (M1 to L553 residues) expressed in mammalian expression system assessed as residual binding level at 1 uM by Kinomescan method relative to control", "procedure,_shortened": "as §1"}, "[13]": {"target": "Leucine-rich repeat serine/threonine-protein kinase 2 (Homo sapiens) (UniProt Q5S007)", "test": "Binding affinity to wild-type human partial length LRRK2 (H970 to E2527 residues) expressed in mammalian expression system assessed as residual binding level at 1 uM by Kinomescan method relative to control"}, "[14]": {"target": "Leukocyte tyrosine kinase receptor (Homo sapiens) (UniProt P29376)", "test": "Binding affinity to wild-type human partial length LTK (P422 to S744 residues) expressed in bacterial expression system assessed as residual binding level at 1 uM by Kinomescan method relative to control"}, "[15]": {"target": "Serine/threonine-protein kinase MRCK alpha (Homo sapiens) (UniProt Q5VT25)", "sequence (Q5VT25 whole entry, the tested form may be a part)": "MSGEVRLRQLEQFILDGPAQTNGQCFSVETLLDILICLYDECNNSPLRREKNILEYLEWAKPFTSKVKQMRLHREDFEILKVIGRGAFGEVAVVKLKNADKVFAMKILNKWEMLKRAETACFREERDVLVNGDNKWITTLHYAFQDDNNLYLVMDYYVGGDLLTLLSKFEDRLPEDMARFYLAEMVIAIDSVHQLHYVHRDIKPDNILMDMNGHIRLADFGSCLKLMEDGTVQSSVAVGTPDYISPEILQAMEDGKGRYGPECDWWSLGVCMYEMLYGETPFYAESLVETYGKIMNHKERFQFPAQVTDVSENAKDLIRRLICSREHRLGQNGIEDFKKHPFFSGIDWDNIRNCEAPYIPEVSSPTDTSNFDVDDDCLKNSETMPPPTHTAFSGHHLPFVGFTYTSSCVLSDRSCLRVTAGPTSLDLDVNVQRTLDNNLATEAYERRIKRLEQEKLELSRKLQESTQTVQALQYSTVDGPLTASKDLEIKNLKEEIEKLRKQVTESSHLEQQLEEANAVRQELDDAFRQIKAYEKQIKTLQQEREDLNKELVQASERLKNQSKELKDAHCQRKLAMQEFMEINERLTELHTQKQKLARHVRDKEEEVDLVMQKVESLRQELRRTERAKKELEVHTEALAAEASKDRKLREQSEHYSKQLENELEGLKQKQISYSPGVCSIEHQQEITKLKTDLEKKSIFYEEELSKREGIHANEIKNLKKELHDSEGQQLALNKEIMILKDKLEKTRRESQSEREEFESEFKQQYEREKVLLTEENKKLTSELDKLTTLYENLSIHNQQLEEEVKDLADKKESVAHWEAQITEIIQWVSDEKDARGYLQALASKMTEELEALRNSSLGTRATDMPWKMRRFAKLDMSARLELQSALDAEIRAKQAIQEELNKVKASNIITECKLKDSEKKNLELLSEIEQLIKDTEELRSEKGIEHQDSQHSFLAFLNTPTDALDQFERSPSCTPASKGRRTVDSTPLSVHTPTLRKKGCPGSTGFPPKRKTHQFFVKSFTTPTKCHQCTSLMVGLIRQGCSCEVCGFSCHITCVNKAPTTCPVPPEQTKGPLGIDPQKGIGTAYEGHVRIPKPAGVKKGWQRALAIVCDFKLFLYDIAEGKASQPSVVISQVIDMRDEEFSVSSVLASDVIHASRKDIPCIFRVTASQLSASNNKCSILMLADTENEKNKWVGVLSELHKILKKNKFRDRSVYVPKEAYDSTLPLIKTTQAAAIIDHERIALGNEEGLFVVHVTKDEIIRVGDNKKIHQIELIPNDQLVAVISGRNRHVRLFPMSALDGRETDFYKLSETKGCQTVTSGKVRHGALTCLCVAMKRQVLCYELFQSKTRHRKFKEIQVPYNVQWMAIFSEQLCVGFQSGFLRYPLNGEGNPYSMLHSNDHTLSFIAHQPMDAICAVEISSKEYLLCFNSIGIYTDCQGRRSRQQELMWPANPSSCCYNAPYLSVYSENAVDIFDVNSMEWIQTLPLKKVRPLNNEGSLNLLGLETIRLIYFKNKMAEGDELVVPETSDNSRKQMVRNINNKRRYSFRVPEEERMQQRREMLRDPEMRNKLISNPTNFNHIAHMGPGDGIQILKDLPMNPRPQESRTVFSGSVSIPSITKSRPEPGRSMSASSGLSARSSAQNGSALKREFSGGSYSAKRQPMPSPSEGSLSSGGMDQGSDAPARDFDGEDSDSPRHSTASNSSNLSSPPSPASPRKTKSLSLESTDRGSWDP", "test": "Binding affinity to wild-type human partial length MRCKA (L57 to V418 residues) expressed in bacterial expression system assessed as residual binding level at 1 uM by Kinomescan method relative to control"}, "[16]": {"target": "Serine/threonine-protein kinase Nek11 (Homo sapiens) (UniProt Q8NG66)", "sequence (Q8NG66 whole entry, the tested form may be a part)": "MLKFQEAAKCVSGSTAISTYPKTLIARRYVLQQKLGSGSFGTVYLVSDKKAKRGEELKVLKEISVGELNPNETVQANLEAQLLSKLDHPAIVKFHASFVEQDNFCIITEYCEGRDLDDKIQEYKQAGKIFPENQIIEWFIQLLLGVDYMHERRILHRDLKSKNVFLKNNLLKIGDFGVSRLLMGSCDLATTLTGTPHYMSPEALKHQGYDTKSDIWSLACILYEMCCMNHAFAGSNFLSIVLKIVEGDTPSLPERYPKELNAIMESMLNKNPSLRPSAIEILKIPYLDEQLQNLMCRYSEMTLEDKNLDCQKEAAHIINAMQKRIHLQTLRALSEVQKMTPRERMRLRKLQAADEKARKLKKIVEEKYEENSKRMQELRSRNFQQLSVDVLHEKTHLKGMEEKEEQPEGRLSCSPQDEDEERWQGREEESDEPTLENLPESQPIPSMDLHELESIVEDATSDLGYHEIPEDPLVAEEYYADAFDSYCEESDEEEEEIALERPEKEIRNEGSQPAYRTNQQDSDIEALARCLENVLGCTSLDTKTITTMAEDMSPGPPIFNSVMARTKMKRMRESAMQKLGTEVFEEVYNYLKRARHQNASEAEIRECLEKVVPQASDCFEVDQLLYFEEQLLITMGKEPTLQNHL", "test": "Binding affinity to wild-type human partial length NEK11 (M1 to E313 residues) expressed in mammalian expression system assessed as residual binding level at 1 uM by Kinomescan method relative to control"}, "[17]": {"target": "Serine/threonine-protein kinase Nek3 (Homo sapiens) (UniProt P51956)", "sequence (P51956 whole entry, the tested form may be a part)": "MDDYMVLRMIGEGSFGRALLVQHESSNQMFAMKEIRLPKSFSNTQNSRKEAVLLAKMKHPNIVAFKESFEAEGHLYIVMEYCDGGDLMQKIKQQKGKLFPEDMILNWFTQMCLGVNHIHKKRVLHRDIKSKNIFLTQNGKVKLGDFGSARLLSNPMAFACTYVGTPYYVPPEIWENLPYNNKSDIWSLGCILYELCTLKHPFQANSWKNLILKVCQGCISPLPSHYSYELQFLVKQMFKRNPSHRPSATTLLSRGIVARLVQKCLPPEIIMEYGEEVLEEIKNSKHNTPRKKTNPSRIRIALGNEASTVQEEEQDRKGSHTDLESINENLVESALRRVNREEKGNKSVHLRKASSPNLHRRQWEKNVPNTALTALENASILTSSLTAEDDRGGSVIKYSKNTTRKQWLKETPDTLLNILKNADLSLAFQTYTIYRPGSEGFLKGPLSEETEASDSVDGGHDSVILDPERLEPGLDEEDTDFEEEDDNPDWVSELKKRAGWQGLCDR", "test": "Binding affinity to wild-type human full length NEK3 (M1 to R506 residues) expressed in mammalian expression system assessed as residual binding level at 1 uM by Kinomescan method relative to control", "procedure,_shortened": "as §1"}, "[18]": {"target": "Mitogen-activated protein kinase 12 (Homo sapiens) (UniProt P53778)", "sequence (P53778 whole entry, the tested form may be a part)": "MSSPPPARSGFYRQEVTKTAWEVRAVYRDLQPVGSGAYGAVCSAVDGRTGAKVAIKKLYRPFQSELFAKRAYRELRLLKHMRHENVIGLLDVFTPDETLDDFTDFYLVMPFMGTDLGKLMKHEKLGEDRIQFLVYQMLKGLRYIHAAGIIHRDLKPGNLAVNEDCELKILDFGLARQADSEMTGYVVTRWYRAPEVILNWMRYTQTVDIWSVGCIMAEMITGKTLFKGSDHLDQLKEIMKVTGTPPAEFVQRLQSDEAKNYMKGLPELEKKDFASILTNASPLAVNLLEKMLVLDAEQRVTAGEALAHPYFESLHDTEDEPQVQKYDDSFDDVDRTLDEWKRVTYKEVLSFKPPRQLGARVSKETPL", "test": "Binding affinity to wild-type human full length p38-gamma (M1 to L367 residues) expressed in mammalian expression system assessed as residual binding level at 1 uM by Kinomescan method relative to control"}, "[19]": {"target": "Serine/threonine-protein kinase PAK 2 (Homo sapiens) (UniProt Q13177)", "sequence (Q13177 whole entry, the tested form may be a part)": "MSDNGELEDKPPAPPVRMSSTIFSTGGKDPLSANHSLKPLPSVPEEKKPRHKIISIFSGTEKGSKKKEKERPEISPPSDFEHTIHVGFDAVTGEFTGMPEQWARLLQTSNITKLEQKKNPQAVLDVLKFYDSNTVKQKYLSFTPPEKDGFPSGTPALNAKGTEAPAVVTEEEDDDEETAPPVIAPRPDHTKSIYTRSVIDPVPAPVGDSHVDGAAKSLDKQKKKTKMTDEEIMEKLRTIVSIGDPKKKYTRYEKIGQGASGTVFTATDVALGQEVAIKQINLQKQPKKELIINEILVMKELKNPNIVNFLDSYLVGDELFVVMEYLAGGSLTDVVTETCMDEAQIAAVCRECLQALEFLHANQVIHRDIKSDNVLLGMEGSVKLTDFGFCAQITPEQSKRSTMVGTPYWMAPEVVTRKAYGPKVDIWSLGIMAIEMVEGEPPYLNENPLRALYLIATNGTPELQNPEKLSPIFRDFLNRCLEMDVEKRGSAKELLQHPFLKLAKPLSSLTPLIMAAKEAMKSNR", "test": "Binding affinity to wild-type human partial length PAK2 (P151 to R525 residues) expressed in bacterial expression system assessed as residual binding level at 1 uM by Kinomescan method relative to control"}, "[20]": {"target": "Serine/threonine-protein kinase pim-2 (Homo sapiens) (UniProt Q9P1W9)", "test": "Binding affinity to wild-type human partial length PIM2 (M1 to E291 residues) expressed in bacterial expression system assessed as residual binding level at 1 uM by Kinomescan method relative to control"}, "[21]": {"target": "Protein kinase C eta type (Homo sapiens) (UniProt P24723)", "test": "Binding affinity to wild-type human partial length PRKCH (S324 to P683 residues) expressed in bacterial expression system assessed as residual binding level at 1 uM by Kinomescan method relative to control"}, "[22]": {"target": "Serine/threonine-protein kinase RIO2 (Homo sapiens) (UniProt Q9BVS4)", "test": "Binding affinity to wild-type human partial length RIOK2 (M1 to D313 residues) expressed in mammalian expression system assessed as residual binding level at 1 uM by Kinomescan method relative to control"}, "[23]": {"target": "SNF-related serine/threonine-protein kinase (Homo sapiens) (UniProt Q9NRH2)", "test": "Binding affinity to wild-type human partial length SNRK (M1 to E339 residues) expressed in mammalian expression system assessed as residual binding level at 1 uM by Kinomescan method relative to control"}, "[24]": {"target": "Tyrosine-protein kinase receptor Tie-1 (Homo sapiens) (UniProt P35590)", "test": "Binding affinity to wild-type human partial length TIE1 (T819 to A1138 residues) expressed in bacterial expression system assessed as residual binding level at 1 uM by Kinomescan method relative to control"}, "[25]": {"target": "NT-3 growth factor receptor (Homo sapiens) (UniProt Q16288)", "test": "Binding affinity to wild-type human partial length TRKC (Q531 to G825 residues) expressed in mammalian expression system assessed as residual binding level at 1 uM by Kinomescan method relative to control"}},
  "data": [
    {"smiles": "C=CC(=O)Nc1cc(Nc2ncc(Cl)c(Nc3ccccc3S(=O)(=O)C(C)C)n2)c(OC)cc1N(C)CCN(C)C", "values": [
      {"measurement": "Cmax", "setting": "[1]", "value": 0.882, "unit": "µg/mL"},
      {"measurement": "concentration at 2 h", "setting": "[2]", "value": 0.15, "unit": "µM"},
      {"measurement": "Activity", "setting": "[3]", "value": 96, "unit": "%"},
      {"measurement": "Activity", "setting": "[4]", "value": 0, "unit": "%"},
      {"measurement": "Activity", "setting": "[5]", "value": 74, "unit": "%"},
      {"measurement": "Activity", "setting": "[6]", "value": 39, "unit": "%"},
      {"measurement": "Activity", "setting": "[7]", "value": 49, "unit": "%"},
      {"measurement": "Activity", "setting": "[8]", "value": 68, "unit": "%"},
      {"measurement": "Activity", "setting": "[9]", "value": 63, "unit": "%"},
      {"measurement": "Activity", "setting": "[10]", "value": 3.7, "unit": "%"},
      {"measurement": "Activity", "setting": "[11]", "value": 100, "unit": "%"},
      {"measurement": "Activity", "setting": "[12]", "value": 4.3, "unit": "%"},
      {"measurement": "Activity", "setting": "[13]", "value": 1.7, "unit": "%"},
      {"measurement": "Activity", "setting": "[14]", "value": 0, "unit": "%"},
      {"measurement": "Activity", "setting": "[15]", "value": 97, "unit": "%"},
      {"measurement": "Activity", "setting": "[16]", "value": 100, "unit": "%"},
      {"measurement": "Activity", "setting": "[17]", "value": 67, "unit": "%"},
      {"measurement": "Activity", "setting": "[18]", "value": 56, "unit": "%"},
      {"measurement": "Activity", "setting": "[19]", "value": 62, "unit": "%"},
      {"measurement": "Activity", "setting": "[20]", "value": 100, "unit": "%"},
      {"measurement": "Activity", "setting": "[21]", "value": 100, "unit": "%"},
      {"measurement": "Activity", "setting": "[22]", "value": 93, "unit": "%"},
      {"measurement": "Activity", "setting": "[23]", "value": 72, "unit": "%"},
      {"measurement": "Activity", "setting": "[24]", "value": 8.8, "unit": "%"},
      {"measurement": "Activity", "setting": "[25]", "value": 85, "unit": "%"}
    ]}
  ]
}
